# Data reported in ChEMBL document CHEMBL1124567, “2,4-Diamino-5-benzylpyrimidines and analogues as antibacterial agents. 11. Quinolylmethyl analogues with basic substituents conveying specificity” (J Med Chem, 1989).
# Legend:
# [1] = Dissociation constant of compound at 25 degree C; type: physicochemical
# Staphylococcus aureus = experiment: Comparative in vitro antibacterial activity of compound with trimethoprim against Staphylococcus aureus CN491; type: functional
# How it was run: (§1)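 Activity is expressed relative to trimethoprim as the reference, with values above 1 meaning lower activity than the reference. Dilutions were threefold (1:3), and a difference of ± one dilution was not treated as significant.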
# Klebsiella pneumoniae = experiment: Comparative in vitro antibacterial activity of compound with trimethoprim against Klebsiella pneumoniae CN3632; type: functional; how it was run: as §1
# Serratia marcescens = experiment: Comparative in vitro antibacterial activity of compound with trimethoprim against Serratia marcescens CN2398; type: functional; how it was run: as §1
# Citrobacter freundii = experiment: Comparative in vitro antibacterial activity of compound with trimethoprim against Citrobacter freundii 2200/77; type: functional; how it was run: as §1
# Salmonella typhimurium = experiment: Comparative in vitro antibacterial activity of compound with trimethoprim against Salmonella Typhimurium S 8587; type: functional, Salmonella enterica subsp. enterica serovar Typhimurium; conditions: Salmonella enterica; how it was run: as §1
# [2] = test system: Bordetella bronchiseptica; experiment: Comparative in vitro antibacterial activity of compound with trimethoprim against Bordetella bronchiseptica CN385; type: functional; how it was run: as §1
# Klebsiella aerogenes = experiment: Comparative in vitro antibacterial activity of compound with trimethoprim against Enterobacter aerogenes 2200/86; type: functional; how it was run: as §1
# Pasteurella multocida = experiment: Comparative in vitro antibacterial activity of compound with trimethoprim against Pasteurella multocida ATCC 6587; type: functional; how it was run: as §1
# [3] = test system: Mycolicibacterium smegmatis; experiment: Comparative in vitro antibacterial activity of compound with trimethoprim against Mycobacterium smegmatis S 3254; type: functional; how it was run: as §1
# Enterococcus faecalis = experiment: Comparative in vitro antibacterial activity of compound with trimethoprim against Streptococcus faecalis CN478; type: functional; how it was run: as §1
# Vibrio cholerae = experiment: Comparative in vitro antibacterial activity of compound with trimethoprim against Vibrio cholerae ATCC 14035; type: functional
# How it was run: (§2)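 In vitro activity given as a ratio to trimethoprim, which is tested alongside; values above 1 mean lower activity than trimethoprim. Compounds were tested in serial 1:3 dilutions, and a difference of ±one dilution is treated as not significant.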
# Streptococcus pyogenes = experiment: Comparative in vitro antibacterial activity of compound with trimethoprim against Streptococcus pyogenes CN10; type: functional; how it was run: as §1
# Shigella flexneri = experiment: Comparative in vitro antibacterial activity of compound with trimethoprim against Shigella flexneri CN6007; type: functional; how it was run: as §1
# Proteus mirabilis = experiment: Comparative in vitro antibacterial activity of compound with trimethoprim against Proteus mirabilis S2409; type: functional; how it was run: as §1
# [4] = Comparative in vitro antibacterial activity of compound with trimethoprim against Salmonella typhi CN512; type: functional, salmonella typhosa; how it was run: as §2
# Streptococcus agalactiae = experiment: Comparative in vitro antibacterial activity of compound with trimethoprim against Streptococcus agalactiae CN1143; type: functional; how it was run: as §1
# Proteus vulgaris = experiment: Comparative in vitro antibacterial activity of compound with trimethoprim against Proteus vulgaris CN329; type: functional; how it was run: as §1
# Escherichia coli = experiment: Comparative in vitro antibacterial activity of compound with trimethoprim against Escherichia coli CN314; type: functional; how it was run: as §1
# Dihydrofolate reductase = target: T1, Dihydrofolate reductase (Rattus norvegicus, UniProt Q920D2); experiment: Inhibitory activity against Dihydrofolate reductase in rat liver; type: tissue-based; conditions: read-out: I50
# T1 sequence (Q920D2 whole entry): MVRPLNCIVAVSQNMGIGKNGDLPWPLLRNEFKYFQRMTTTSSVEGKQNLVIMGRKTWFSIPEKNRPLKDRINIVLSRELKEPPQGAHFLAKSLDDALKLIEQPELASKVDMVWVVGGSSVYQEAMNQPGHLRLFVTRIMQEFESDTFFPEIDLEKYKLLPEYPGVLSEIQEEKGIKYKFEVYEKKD
smiles,measurement,setting,value
COc1ccc2ccccc2n1,pKa,[1],3.16
Cc1cc(N(C)C)nc2ccc(Cc3cnc(N)nc3N)cc12,MIC,Staphylococcus aureus,3 µg/mL
same,MIC,Klebsiella pneumoniae,10 µg/mL
same,MIC,Serratia marcescens,3 µg/mL
same,MIC,Citrobacter freundii,10 µg/mL
same,MIC,Salmonella typhimurium,10 µg/mL
same,MIC,[2],10 µg/mL
same,MIC,Klebsiella aerogenes,3 µg/mL
same,MIC,Pasteurella multocida,1 µg/mL
same,MIC,[3],1 µg/mL
same,MIC,Enterococcus faecalis,3 µg/mL
same,MIC,Vibrio cholerae,1 µg/mL
same,MIC,Streptococcus pyogenes,10 µg/mL
same,MIC,Shigella flexneri,10 µg/mL
same,MIC,Proteus mirabilis,3 µg/mL
same,MIC,[4],10 µg/mL
same,MIC,Streptococcus agalactiae,10 µg/mL
same,MIC,Proteus vulgaris,3 µg/mL
same,MIC,Escherichia coli,3 µg/mL
COc1cc(C)c2ccc(Cc3cnc(N)nc3N)cc2n1,MIC,Staphylococcus aureus,10 µg/mL
same,MIC,Klebsiella pneumoniae,100 µg/mL
same,MIC,Serratia marcescens,> 100 µg/mL
same,MIC,Citrobacter freundii,100 µg/mL
same,MIC,Salmonella typhimurium,100 µg/mL
same,MIC,[2],> 100 µg/mL
same,MIC,Klebsiella aerogenes,300 µg/mL
same,MIC,Pasteurella multocida,10 µg/mL
same,MIC,[3],3 µg/mL
same,MIC,Enterococcus faecalis,3 µg/mL
same,MIC,Vibrio cholerae,3 µg/mL
same,MIC,Streptococcus pyogenes,3 µg/mL
same,MIC,Shigella flexneri,300 µg/mL
same,MIC,Proteus mirabilis,30 µg/mL
same,MIC,[4],1000 µg/mL
same,IC50,Dihydrofolate reductase,4.5 µM
same,MIC,Streptococcus agalactiae,3 µg/mL
same,MIC,Proteus vulgaris,30 µg/mL
same,MIC,Escherichia coli,300 µg/mL
CCCCCc1cc(OC)c2cc(Cc3cnc(N)nc3N)cc(OC)c2n1,MIC,Staphylococcus aureus,0.3 µg/mL
same,MIC,Klebsiella pneumoniae,30 µg/mL
same,MIC,Serratia marcescens,30 µg/mL
same,MIC,Citrobacter freundii,10 µg/mL
same,MIC,Salmonella typhimurium,30 µg/mL
same,MIC,[2],10 µg/mL
same,MIC,Klebsiella aerogenes,10 µg/mL
same,MIC,Pasteurella multocida,10 µg/mL
same,MIC,[3],10 µg/mL
same,MIC,Enterococcus faecalis,1 µg/mL
same,MIC,Vibrio cholerae,3 µg/mL
same,MIC,Streptococcus pyogenes,3 µg/mL
same,MIC,Shigella flexneri,30 µg/mL
same,MIC,Proteus mirabilis,30 µg/mL
same,MIC,[4],30 µg/mL
same,MIC,Streptococcus agalactiae,0.3 µg/mL
same,MIC,Proteus vulgaris,100 µg/mL
same,MIC,Escherichia coli,10 µg/mL
COc1cccc2cccnc12,pKa,[1],4.99
Cc1cc(N2CCOCC2)nc2c(C)cc(Br)cc12,pKa,[1],6.37
COc1cc(C)nc2c(OC)cc(Br)cc12,pKa,[1],6.39
Cc1cc(N2CCOCC2)nc2c(C)cc(Cc3cnc(N)nc3N)cc12,MIC,Staphylococcus aureus,0.3 µg/mL
same,MIC,Klebsiella pneumoniae,10 µg/mL
same,MIC,Serratia marcescens,100 µg/mL
same,MIC,Citrobacter freundii,10 µg/mL
same,MIC,Salmonella typhimurium,30 µg/mL
same,MIC,[2],3 µg/mL
same,MIC,Klebsiella aerogenes,30 µg/mL
same,MIC,Pasteurella multocida,10 µg/mL
same,MIC,[3],3 µg/mL
same,MIC,Enterococcus faecalis,0.3 µg/mL
same,MIC,Vibrio cholerae,3 µg/mL
same,MIC,Streptococcus pyogenes,1 µg/mL
same,MIC,Shigella flexneri,30 µg/mL
same,MIC,Proteus mirabilis,30 µg/mL
same,MIC,[4],30 µg/mL
same,IC50,Dihydrofolate reductase,410 µM
same,MIC,Streptococcus agalactiae,0.3 µg/mL
same,MIC,Proteus vulgaris,100 µg/mL
same,MIC,Escherichia coli,30 µg/mL
Cc1cc(N2CCOCC2)nc2cc(Cc3cnc(N)nc3N)ccc12,MIC,Staphylococcus aureus,3 µg/mL
same,MIC,Klebsiella pneumoniae,300 µg/mL
same,MIC,Serratia marcescens,> 10 µg/mL
same,MIC,Citrobacter freundii,100 µg/mL
same,MIC,Salmonella typhimurium,1000 µg/mL
same,MIC,[2],> 100 µg/mL
same,MIC,Klebsiella aerogenes,300 µg/mL
same,MIC,Pasteurella multocida,300 µg/mL
same,MIC,[3],3 µg/mL
same,MIC,Enterococcus faecalis,3 µg/mL
same,MIC,Vibrio cholerae,10 µg/mL
same,MIC,Streptococcus pyogenes,10 µg/mL
same,MIC,Shigella flexneri,1000 µg/mL
same,MIC,Proteus mirabilis,> 30 µg/mL
same,MIC,[4],10000 µg/mL
same,IC50,Dihydrofolate reductase,16 µM
same,MIC,Streptococcus agalactiae,30 µg/mL
same,MIC,Proteus vulgaris,> 100 µg/mL
same,MIC,Escherichia coli,300 µg/mL
